Article PMC4979993 (Nature structural & molecular biology, 2011)
Several values for one entry are separate records, joined by “and”; a condition that tells them apart may be missing. Equal entries are not always repeated. Entries after “also recorded” stand apart in the source; their conditions may differ.

Experiments:
Aβ1–40 [1] = experiment: cTCCD single-molecule analysis of Aβ1–40 aggregation; assay type: biochemical
Summary of the method: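 Equimolar HiLyteFluor488- and HiLyteFluor647-labeled Aβ1–40 (2 μM) in SSPE pH 7.4, 37 °C, 200 rpm agitation; with or without clusterin at 1:1 molar. Sampled every 2–3 h and diluted to picomolar for two-colour confocal coincidence detection (1 ms bins, stage scanned 200 µm s⁻¹). Coincident bursts were scored as oligomers. Apparent size came from their brightness relative to non-coincident monomer bursts; n=3.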

Aβ1–40 fibrils = Aβ1–40 fibrils (Homo sapiens, UniProt P05067); experiment: cTCCD analysis of disaggregation of Aβ1–40 fibrils; assay type: biochemical; details: for ΔG° (dimer) / ΔG° (larger oligomer): from steady state apparent size distributions
Summary of the method: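 Fibrils grown statically from 8 μM labeled Aβ1–40, 72 h, 37 °C. Pelleted at ~10,000×g for 30 min, washed twice in SSPE pH 7.4, then resuspended. Where used, AlexaFluor647-labeled human serum clusterin was incubated with fibrils 12–16 h at 21 °C and unbound removed by centrifugation (100–200 nM bound). Released species tracked by cTCCD to plateau (~50 h). Rates fitted with monomolecular dissociation functions.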

Aβ1–40 [2] = experiment: TIRFM imaging of species in Aβ1–40 aggregation; assay type: biochemical
Summary of the method: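 Dual-label HiLyteFluor488/HiLyteFluor647 Aβ1–40 (monomer stocks in pH 12 NaOH, ice-sonicated 30 min) diluted into SSPE pH 7.4. Incubated 24 h at 37 °C with 200 rpm agitation. Human serum-derived clusterin was added at 4 h where used. Species on surface imaged by two-colour TIRFM (488 and 633 nm excitation, split-EMCCD, 7.9 frames s⁻¹). Sizes compared by two-sample, two-tailed, independent t-test.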

Aβ1–40 oligomers = experiment: Formation and persistence of clusterin:Aβ complexes; assay type: binding
Summary of the method: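 HiLyteFluor488 or HiLyteFluor647-labeled Aβ1–40, from NaOH-solubilised monomer in SSPE pH 7.4, is aggregated at 37 °C, 200 rpm, with AlexaFluor647-labeled human serum clusterin at 1:1 molar ratio, or released from pre-formed clusterin-bound fibrils. Complexes are diluted to […] at 21 °C and sampled over time by two-colour coincidence detection (cTCCD). Persistence is compared by two-tailed t-tests.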

Aβ1–40 fibril formation [3] = details: cited from earlier work
Aβ1–40 fibril formation [4] = experiment: Bulk aggregation / fibril formation of Aβ1–40; assay type: biochemical; details: HiLyteFluor488 or HiLyteFluor647 label, control experiments
amyloid fibrils = details: previous bulk measurements; cited from earlier work
[5] = cited from earlier work
[6] = with clusterin, disaggregation, n=8
[7] = Disaggregation, without clusterin, n=3, s.d.
[8] = Disaggregation, without clusterin, n=12, s.d.
[9] = without clusterin, disaggregation, n=12

## clusterin: extracellular chaperone protein, extracted from human serum
Aβ1–40 [1]; in presence of clusterin
  effect on distribution of the sizes of Aβ1–40 oligomers: not substantially altered
Aβ1–40 fibrils; Disaggregation, with clusterin, n=4, s.d.
  ΔG° (dimer): −25.8 ± 2.6 kJ mol^−1 and −25.8 ± 2.6 (4) kJ mol^−1
Aβ1–40 fibrils; Disaggregation, with clusterin, n=12, s.d.
  ΔG° (larger oligomer): −43.9 ± 1.0 kJ mol^−1 and −43.9 ± 1.0 (12) kJ mol^−1
Aβ1–40 fibrils; clusterin bound to Aβ fibrils
  effect on rate and extent of fibril disaggregation: decrease both the rate and the extent of fibril disaggregation
Aβ1–40 fibrils; with clusterin, disaggregation of fibrils, n=3, s.e.m.
  Rate of clusterin release: (9.8 ± 0.9)×10^−7 (3) s^−1
Aβ1–40 fibrils; with clusterin, disaggregation, n=3
  Final soluble clusterin concentration: 90 ± 14 (3) nM
Aβ1–40 fibrils; [6]
  Final concentration of all species: 120 ± 20 (8) nM
  Final concentration of oligomeric species: 0.42 ± 0.1 (8) nM
Aβ1–40 fibrils; with vs without clusterin, plateau region, n=8, P-value 0.0003, t-test
  effect on monomer concentration: decreased monomer concentration
Aβ1–40 fibrils; with vs without clusterin, plateau region, n=8, P-value 0.002, t-test
  effect on oligomer concentration / total oligomer population: increased oligomer concentration; also recorded: increase in the total oligomer population
Aβ1–40 [2]; 2 μM Aβ1–40, 24 h aggregation, 2 µM clusterin added at 4 h, P-value 0.01
  reduction in average size of species present: approximately 50%
Aβ1–40 oligomers; all oligomers found during aggregation and disaggregation
  binding to soluble oligomers: all of which interact with clusterin to form long-lived, stable complexes; also recorded: binds to all members of the ensemble of soluble oligomers
Aβ1–40 oligomers; formed at 100 nM, after dilution at picomolar concentrations
  persistence of clusterin:Aβ complexes: over 200 h
Aβ1–40 fibril formation [3]
  effect on fibril formation, bulk measurements: strongly inhibits fibril formation

## amyloid-β1–40 [Aβ1–40]
Aβ1–40 [1]; 30 nM Aβ1–40, 37 °C
  oligomers as share of total number of molecules: approximately 1%
Aβ1–40 [1]; 30 nM Aβ1–40, SSPE pH 7.4, 37 °C, agitation
  concentration of oligomers formed: 300 pM
Aβ1–40 [1]; 600 nM – 2 µM and 30 nM, aggregation and disaggregation
  distribution of apparent oligomer sizes: decreased exponentially with increasing apparent size; also recorded: effectively the same as that formed at a concentration of 30 nM; also recorded: approximately exponential decrease with apparent size
Aβ1–40 [1]; 2 μM Aβ1–40, 37 °C
  oligomers as share of total molecules at peak: approximately 1%
Aβ1–40 [1]; 2 μM Aβ1–40, 37 °C, agitation
  decrease in monomer concentration during growth phase of fibril formation: 75%
Aβ1–40 [1]; 2 μM Aβ1–40, SSPE pH 7.4, 37 °C, agitation
  peak concentration of stable oligomeric species: ~ 20 nM
Aβ1–40 [1]; Aggregation, without clusterin, from steady state apparent size distributions, n=4, s.d.
  ΔG° (dimer): −23.0 ± 2.9 (4) kJ mol^−1
Aβ1–40 [1]; cTCCD, apparent size
  range of oligomer sizes formed: dimers to 50mers
Aβ1–40 [1]; ~25–50 pM, 21 °C
  stability of the majority of soluble oligomeric species: over three
Aβ1–40 fibrils; [7]
  ΔG° (dimer): −18.2 ± 0.5 (3) kJ mol^−1
  ΔH° (dimer): −43.8 ± 24.5 (3) kJ mol^−1
  ΔS° dimer: −80.8 ± 83.5 (3) kJ mol^−1
Aβ1–40 fibrils; [8]
  ΔG° (larger oligomer): −38.9 ± 2.7 (12) kJ mol^−1
  ΔH° (larger oligomer): −29.1 ± 0.3 (12) kJ mol^−1
  ΔS° larger than dimer: 28.3 ± 1.1 (12) kJ mol^−1
Aβ1–40 fibrils; [9]
  Final concentration of all species: 270 ± 20 (12) nM
  Final concentration of oligomeric species: 0.16 ± 0.06 (12) nM
Aβ1–40 [2]; 2 μM Aβ1–40 without clusterin, 24 h aggregation, s.e.m.
  average size of species present: 1400 ± 200 nm
Aβ1–40 fibril formation [4]
  effect of fluorophores on bulk aggregation behavior: neither fluorophore had any appreciable effect on the bulk aggregation behavior
Amyloid fibrils
  free energy of the formation of amyloid fibrils: –36 kJ mol^−1
[5]
  Aβ1–40 clearance time in vivo: ~ 14 h
  Aβ1–40 production time in vivo: ~ 15 h
